These results are taken from PubChem BioAssay AID651783 (The Scripps Research Institute Molecular Screening Center, 2012).

About 2,000 (83%) of roughly 2,400 compounds were called active. The set was probably picked from earlier hits. A selection follows. A number with no mark means an inactive call.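 The calls were made as follows: active = activation above a cutoff set at the run's mean compound activation plus 3 SD (cut at about 39% in these data); inactive = the rest.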

Chain of Trace amine-associated receptor 1 (Homo sapiens) (Q96RJ0 whole entry, looked up): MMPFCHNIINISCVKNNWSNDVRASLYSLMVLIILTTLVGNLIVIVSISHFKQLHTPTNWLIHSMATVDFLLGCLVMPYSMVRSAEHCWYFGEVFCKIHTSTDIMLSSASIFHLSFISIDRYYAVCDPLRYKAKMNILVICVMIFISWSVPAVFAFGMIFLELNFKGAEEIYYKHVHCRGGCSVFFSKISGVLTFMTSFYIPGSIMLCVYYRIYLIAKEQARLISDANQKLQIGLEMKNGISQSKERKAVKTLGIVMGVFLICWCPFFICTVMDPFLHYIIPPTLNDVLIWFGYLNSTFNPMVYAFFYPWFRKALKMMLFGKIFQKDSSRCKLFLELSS

The assay concerns the target Trace amine-associated receptor 1 (Homo sapiens) (UniProt Q96RJ0). Put plainly: human TAAR1 agonists, retest of hits, confirmation, Fluo-8 calcium fluorescence, CHO RD-HGA16 cells (AID 651783).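 Also: promiscuous G-alpha-16 overexpression reroutes TAAR1 signalling from cAMP to calcium; peak fluorescence divided by basal pre-compound fluorescence per well.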 The note with it: CHO RD-HGA16 TAAR1, Fluo-8 calcium fluorescence; at 3 µM; hits give high values; scaled: DMSO 0%, maximal phenethylamine 100%. Summed up:
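Signal – Fluo-8 calcium fluorescence, 5 s basal then 140 s kinetic read · Assay system – RD-HGA16 CHO cells co-expressing hTAAR1 and promiscuous Gα16 · Times – Fluo-8 loading 75 min 37 °C and 30 min RT · Dosing – single nominal final dose of 3 µM per compound · Benchmarks – low DMSO wells, high PEA EC100 wells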
Regarding `c1ccc(-c2csc(N3CCc4ccccc4C3)n2)cc1`, the activation is 81.8% (active).

Turning to `Nc1c(NCCc2ccccc2)c2ccccc2oc1=O`, the activation is 70.5% (active).

On to `CCCc1ccc(OCC(=O)NNC(=S)NC(=O)c2ccco2)cc1`, for which the activation is 93.8% (active).

On to `S=C(NCCc1ccccc1)N1CCn2cccc2C1c1ccncc1` (configuration not stated), for which the activation is 95% (active).

In the case of `O=C1CCCN2N=C(SCC(=O)Nc3ccc(Br)cc3)SC2=N1`, the activation was 55.6% (active).

Take `NC(=O)C1=C[C@H](c2csc3ccccc23)C[C@H](OCc2ccc(CO)cc2)O1`: the activation was 58.4% (active).

Take `Cc1cccc(NC(=O)C(C)N2C(=O)C3C4CC(C(Br)C4Br)C3C2=O)c1` (configuration not stated): the activation is 33.9%.

Turning to `COc1ccc(C(N)c2csc(NC(=O)Nc3cccc(C(F)(F)F)c3)n2)cc1` (configuration not stated), the activation is 45.9% (active).

As for `Cc1ccc(S(=O)(=O)N(CC(=O)N2CCc3ccccc3C2)c2cccc(Cl)c2)cc1`, the activation was 56.1% (active).

Turning to `COc1ccc(C(=O)NC(=S)NNC(=O)c2c(-c3ccccc3)noc2C)cc1`, the activation is 93% (active).

For `CCC(c1nnnn1Cc1ccco1)N(CCc1ccccc1)Cc1cc2ccc(OC)cc2[nH]c1=O` (configuration not stated), the activation is 30.9%.

`c1ccc(Nc2nc(N3CCOCC3)c3ccccc3n2)cc1`: the activation is 93.8% (active).

Consider `Nc1nonc1-n1nnc(C(=O)N/N=C/c2ccc(Cl)cc2)c1-c1ccc2c(c1)OCO2`, for which the activation is 142% (active).

With `O=Cc1c(NCCc2cccc(F)c2)c2ccccc2[nH]c1=O`, the activation is 78.3% (active).

Regarding `Cc1ccccc1NC(=S)NC(=O)Cc1ccc(Cl)cc1`, the activation is 85.2% (active).

For the compound `COc1ccc(C(=O)NNC(=S)NC(=O)c2ccccc2)cc1`, the activation was 127% (active).

For the compound `Cc1c(CNCCc2ccccc2)c(C(=O)O)c(C)n1-c1ccccc1`, the activation is 88.8% (active).

In the case of `CCCCCCCCCCOC(=O)Cn1c(COc2ccc(C)cc2)[n+](C)c2ccccc21`, the activation was 109% (active).

As to `COC(=O)c1[nH]c2cccc(C)c2c1NC(=O)CN1CCCc2ccccc21`, the activation is 68.9% (active).

Turning to `O=C(Nc1cccc(NC(=O)c2ccc(Br)cc2)c1)c1ccccc1`, the activation is 5.69%.

For `CCCCCc1c(-c2ccc(OC)c(OC)c2)ncn1CCc1ccccc1OC`, the activation was 98.3% (active).

Consider `S=C(Nc1ccc(Br)cc1)NC1CCN(Cc2ccccc2)CC1`, for which the activation is 62.4% (active).

In the case of `CCC(c1nnnn1Cc1ccco1)N(CCc1ccccc1)Cc1cc2cccc(C)c2[nH]c1=O` (configuration not stated), the activation was 50.2% (active).

Turning to `O=C(NCCc1ccccc1)/C(=C\c1ccc([N+](=O)[O-])cc1)NC(=O)c1ccccc1`, the activation is 34.4%.

`Nc1cc(OC(=O)c2ccccc2Br)nn1S(=O)(=O)c1ccccc1`: the activation was 59.1% (active).

Regarding `COc1cc(OC)c(-n2cc(-c3ccc(Cl)cc3)[nH]c2=O)cc1Cl`, the activation is 117% (active).

As to `c1ccc(C2CNCc3c2ccc2ccccc32)cc1` (configuration not stated), the activation is 88.2% (active).

Regarding `Nc1c(C(=O)c2cccs2)sc2nsc(SCCN3CCCCC3)c12`, the activation was 85% (active).

As to `COc1ccc2c(c1)OC(O)(C(F)(F)C(F)F)CC2=O` (configuration not stated), the activation is 38.7% (active).

Turning to `COc1ccc(C(=O)CN2C(=O)NC(C)(c3ccc(C)cc3)C2=O)cc1OC` (configuration not stated), the activation is 46.6% (active).

For `CCc1ccc(-c2nn(-c3ccccc3)cc2CSC(=N)N)cc1`, the activation is 58.1% (active).

Take `Cc1ccc(O)c(NC(=S)NC(=O)COc2ccc(Br)cc2)c1`: the activation was 129% (active).

For `COc1ccc(OC)c(NC(=S)N2CCc3ccccc3C2)c1`, the activation was 87.5% (active).

Consider `CCCCCC(=O)NC(=S)NNC(=O)c1ccc([N+](=O)[O-])cc1`, for which the activation is 113% (active).

On to `Cc1cc2nc3c(=O)[nH]c(=O)nc-3n(C[C@H](O)[C@H](O)[C@H](O)CO)c2cc1C`, for which the activation is 121% (active).

In the case of `CC(=O)Nc1ccccc1Sc1ccc2c3c(cccc13)C(=O)N(c1ccc(C)cc1)C2=O`, the activation was -2.82%.

For `O=c1cnnc(Nc2ccccc2)[nH]1`, the activation was 80.2% (active).

Take `CCc1ccccc1S(=O)(=O)Cc1ccc(C(=O)NCCc2ccccc2)o1`: the activation was 78.3% (active).

Turning to `O=C(O)C1C2C=CC(O2)C1C(=O)NCCc1cccc(Cl)c1` (configuration not stated), the activation was 101% (active).

On to `CCOC(=O)Cc1csc(NC(=O)Nc2ccccc2)n1`, for which the activation was 60.1% (active).

Take `CCCSc1nc2c(c(=O)n(C)c(=O)n2C)n1Cc1ccc(C)cc1`: the activation is 61% (active).

Consider `CCCCc1c(-c2ccc(Br)cc2)ncn1CCc1ccccc1OC`, for which the activation was 68.2% (active).

Consider `O=C(Nc1ccncc1)Nc1ccc(F)cc1`, for which the activation is 83.6% (active).

As to `Cc1cc(=O)oc2c(C)c(OCC(=O)NCCN3CCOCC3)ccc12`, the activation is 2.28%.

In the case of `c1ccc2c(c1)C(=NC1CCCCC1)NC2=NC1CCCCC1`, the activation is 90.4% (active).

As for `Cc1onc(-c2ccccc2)c1C(=O)NNC(=S)NC(=O)c1ccc(F)cc1`, the activation is 127% (active).

On to `CCCC1CCC(=NNC(=S)NCCc2ccccc2)CC1` (configuration not stated), for which the activation was 73.7% (active).

In the case of `CC(C)(C)CC(=O)Nc1nc(C(N)Cc2ccc(C(F)(F)F)cc2)cs1` (configuration not stated), the activation was 99% (active).

`COc1ccc2cc(-c3[nH]ncc3CNCCn3nc(C)cc3C)ccc2c1`: the activation is 57.6% (active).

Turning to `Nc1cccc2c1C(=O)N(Cc1nnc(-c3ccccc3Br)o1)C2=O`, the activation is 100% (active).

Take `Cc1ccc(NC(=O)CCN2CCc3ccccc3C2)cc1`: the activation is 88.5% (active).

In the case of `Cc1ccc(Sc2cc(N3CCOCC3)nc(-c3ccccc3)n2)cc1`, the activation was 19.1%.
